Source: PubChem
AF4-AF9 inh – MLL-AF4/AF9 protein interaction inhibition; P42568; 0.47% of 350,000 active; inhibition, % at 10 µM; AlphaScreen, biotin-AF4 peptide binding to FLAG-AF9;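 active means every replicate reaching a set inhibition limit, whatever the replicate mean, cut at about 25% in these data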;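 further: 0% = plate neutral control median and 100% = total signal loss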
Target sequence (P42568 whole entry, looked up): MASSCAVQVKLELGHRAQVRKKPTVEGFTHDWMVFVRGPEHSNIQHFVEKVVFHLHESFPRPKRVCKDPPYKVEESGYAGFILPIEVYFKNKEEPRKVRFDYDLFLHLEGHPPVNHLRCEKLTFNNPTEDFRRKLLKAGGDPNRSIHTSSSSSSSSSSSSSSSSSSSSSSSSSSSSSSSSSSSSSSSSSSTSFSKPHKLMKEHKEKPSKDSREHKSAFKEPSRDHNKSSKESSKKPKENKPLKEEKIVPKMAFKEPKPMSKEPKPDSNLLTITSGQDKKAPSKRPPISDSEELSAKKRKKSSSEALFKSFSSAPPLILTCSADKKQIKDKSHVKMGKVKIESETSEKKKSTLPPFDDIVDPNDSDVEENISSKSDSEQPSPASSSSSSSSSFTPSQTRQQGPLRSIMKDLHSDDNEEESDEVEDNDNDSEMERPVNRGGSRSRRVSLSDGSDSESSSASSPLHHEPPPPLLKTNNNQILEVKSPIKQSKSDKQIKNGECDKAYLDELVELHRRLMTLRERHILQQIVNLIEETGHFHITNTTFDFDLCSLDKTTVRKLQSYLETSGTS
Ecoli rRNA inh – inhibits bacterial ribosomal RNA function over humanized ribosomes; E. coli WT GFP vs humanized-ribosome RFP mutants, fluorescence, 24 h; hits give low values; DMSO median 0, no signal -100; AID 720706; GFP signal change (wild-type ribosome), % (no concentration beside the values); 1.6% of 350,000 active;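 active means significant combined selectivity score with lowered wild-type GFP, culture density cut under 30%, mutant RFP and density less affected; inactive means any of these conditions unmet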
PfHsp90 set2 – inhibits growth of yeast expressing Plasmodium falciparum Hsp90; S. cerevisiae expressing PfHsp90, BacTiter-Glo ATP, 48 h; yeast lacking PDR1 and PDR3 efflux regulators; inhibition, % at 9.4 µM; 0.32% of 310,000 active; AID 504621;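 active means every replicate shows inhibition above about 80%, whatever the replicate mean, limit read from the data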;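 further: 0% = DMSO neutral controls and 100% = 20 µM radicicol positive controls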
DENV2 CPE – DENV2-induced cell death inhibition. DENV2-infected cells, cytopathic effect rescue, plate reader. CPE inhibition, % at 9.99 µM. 1.7% of 350,000 active. AID 651640; in the data active means CPE inhibition above about 20%, passing the limit was not always enough; tested in BHK-21 cells;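 further: 0% = median of neutral control wells and 100% = median of positive control wells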
S100A4 inh HTS – blocks human S100A4 binding to myosin IIA peptide. S100A4/TAMRA-MyoIIA peptide fluorescence polarization. P26447. 0.14% of 360,000 active. inhibition, % at 10.7 µM. AID 652163;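 active means mean inhibition of at least 70% across replicates, with every replicate also reaching that level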
Target sequence (P26447 whole entry, looked up): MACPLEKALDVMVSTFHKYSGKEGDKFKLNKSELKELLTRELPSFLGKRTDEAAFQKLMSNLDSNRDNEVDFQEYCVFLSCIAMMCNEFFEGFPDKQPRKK
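System – human S100A4 monomer protein, biochemical binding assay · Buffer or medium – Calcium-containing HEPES buffer, pH 7.2 · Timing – 5 min between mix addition and reading · Also added – TAMRA-labelled myosin IIA heavy-chain peptide probe, 5 nM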
Cneo AK release – causes C. neoformans cell lysis. 0.2% of 360,000 active. lysis activity, % at 15 µM. adenylate kinase release luminescence, 4 h; normalised: neutral wells 0, clomiphene wells 100. AID 651654;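 active means mean lysis activity across replicates of at least 80%, whatever share of replicates individually reach that level; inactive means mean lysis activity below 80%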
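Material: C. neoformans cells | Amount: Yeast cell density of 5 × 10^6 cells/mL | Medium: Fresh YPD growth medium | Dosing: Single dose | Times: Static 4 h at 37 °C with compound, 1 h detection | Detection: AK luminescence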
* marks the source's active call; other numbers are inactive results; ? = inconclusive; / = no result shown. Most compounds without a hit are left out; they make up all but 3.2% or so of the library.

SMILES | AF4-AF9 inh | Ecoli rRNA inh | PfHsp90 set2 | DENV2 CPE | S100A4 inh HTS | Cneo AK release
O=C(c1ccccc1)N1CC[C@@H]2[C@H](CO)Nc3ccc(C#CC4CCCCC4)cc3[C@@H]21 | -3.2 | 2.7 | / | -3.4 | 15.0 | /
C[C@@H]1CN([C@@H](C)CO)C(=O)c2cc(NS(=O)(=O)c3cccs3)ccc2O[C@@H](C)CCCCO[C@H]1CN(C)S(=O)(=O)c1cn(C)cn1 | -1.6 | -1.6 | / | 30.9* | -13.7 | -3.2
COc1ccc(CN2[C@H](CO)[C@H]3c4ccccc4N(C(=O)Nc4ccc(F)cc4)C[C@H]32)cc1 | 2.3 | -4.1 | / | 21.9* | -9.1 | 5.0
O=C(c1ccccc1F)N1CC[C@@H]2[C@H](CO)Nc3ccc(C#Cc4ccc(F)cc4)cc3[C@@H]21 | / | -6.9 | / | 25.9* | / | 4.5
C[C@H](CO)N1C[C@H](C)[C@H](CN(C)C)Oc2ncc(Br)cc2C1=O | 4.1 | 3.0 | / | -3.8 | -5.3 | 0.6
Cc1noc(C)c1NC(=O)N(C)C[C@@H]1Oc2ccc(NC(=O)Nc3cccc4ccccc34)cc2C(=O)N([C@H](C)CO)C[C@H]1C | 4.0 | -0.7 | / | 7.1 | -5.4 | 1.4
COCCNC(=O)c1c(N)[nH]c(C(=O)c2ccc(Br)cc2)c1-c1ccc(Br)cc1 | / | / | / | 33.7* | -0.5 | /
COc1ccccc1/C=C/C=N/NC(=O)Cc1cccn1C | 55.6* | 2.6 | -39.2 | -2.1 | 2.9 | /
CCCNC(=O)Nc1ccc2c(c1)C(=O)N(C)C[C@H](OC)[C@@H](C)CN(Cc1cccnc1)[C@H](C)CO2 | -1.8 | 2.3 | / | -3.6 | 2.4 | 81.3*
C[C@H](NC(=O)C[C@@H]1C[C@@H]2c3cc(NC(=O)NC4CCCC4)ccc3O[C@@H]2[C@@H](CO)O1)c1ccccc1 | -0.8 | 1.5 | / | 8.1 | -4.7 | 1.2
Cc1noc(C)c1NC(=O)Nc1cccc2c1O[C@@H](CN(C)C(=O)Nc1ccc(F)cc1)[C@@H](C)CN([C@@H](C)CO)C2=O | / | -4.2 | / | / | / | /
CCC(=O)Nc1ccc2c(c1)C(=O)N(C)[C@@H]1CC[C@H](CC(=O)N3CCc4ccccc4C3)O[C@H]1CO2 | -1.0 | 1.9 | / | -3.9 | -8.4 | 3.0
COc1ccccc1N(CN1C(=O)c2ccccc2C1=O)C(=O)c1cccc(C)c1 | 9.1 | -29.8* | -0.6 | 5.6 | 2.0 | /
CC(C)C#Cc1cnc2c(c1)C(=O)N([C@H](C)CO)C[C@H](C)[C@H](CN(C)C(=O)c1cccnc1)O2 | -5.1 | 3.7 | / | -3.6 | -10.3 | 4.7
C[C@H]1CCCCO[C@H](CN(C)S(=O)(=O)c2cccs2)[C@@H](C)CN([C@@H](C)CO)C(=O)c2cc(NC(=O)Nc3ccc(F)cc3)ccc2O1 | 0.6 | 1.9 | / | -6.7 | 3.7 | -4.4
C[C@@H]1CN([C@H](C)CO)C(=O)Cc2cc(NC(=O)Nc3ccc(F)cc3)ccc2O[C@H]1CN(C)Cc1ccc(C(F)(F)F)cc1 | 0.5 | 4.1 | / | 7.3 | 2.8 | /
COc1ccc(OCc2cc(C(=O)N3CCSCC3)no2)c(Cl)c1 | -1.1 | -28.9* | 4.6 | -8.5 | -2.5 | 0.7
Cc1nc(Sc2ccc(Cl)cc2)c(C#N)c(C)c1[N+](=O)[O-] | 1.3 | -20.2* | -24.0 | 17.3 | -3.6 | -0.8
CC[n+]1ccccc1/C=C/c1ccc(N(C)C)cc1 | 4.3 | 79.1 | -0.7 | 8.4 | -75.4 | 0.9
COC(=O)c1c(NC(=O)c2ccccc2C(=O)O)sc2c1CCC2 | -10.9 | -20.7* | -21.9 | 9.4 | 1.7 | 1.9
c1ccc(CN2CCC(Nc3nc(-c4cccnc4)nc4ccccc34)CC2)cc1 | 9.5 | -32.5* | -2.5 | -2.8 | -3.3 | -0.3
COc1cccc(C(=O)Nc2ccc3c(c2)OC[C@H](C)N(CC2CC2)C[C@@H](C)[C@H](OC)CN(C)C3=O)c1 | 0.7 | -2.4 | / | 2.6 | -2.0 | -3.8
C[C@H]1CN([C@@H](C)CO)C(=O)Cc2cc(NC(=O)C3CCCCC3)ccc2O[C@@H]1CN(C)Cc1ccc(C(F)(F)F)cc1 | -1.4 | -1.6 | / | 39.2* | 7.4 | 0.4
CC(C)(C)NC(=O)C(c1cccc2ccccc12)n1c(=O)c(-c2ccco2)nc2ccccc21 (configuration not stated) | 5.0 | 3.2 | / | 0.0 | -5.4 | /
CCN(CC)CCCNc1nc(-c2ccccc2)nc2ccccc12 | / | / | -7.4 | / | / | 0.8
SMILES | AF4-AF9 inh | Ecoli rRNA inh | PfHsp90 set2 | DENV2 CPE | S100A4 inh HTS | Cneo AK release
C[C@@H]1CN([C@H](C)CO)C(=O)c2cc(NS(=O)(=O)c3ccc(Cl)cc3)ccc2O[C@@H]1CN(C)S(=O)(=O)c1ccccc1 | / | -2.8 | / | -7.0 | / | -2.2
COc1ccc(NC(=O)Nc2ccc3c(c2)[C@H]2C[C@H](CC(=O)O)O[C@H](CO)[C@H]2O3)cc1 | 0.9 | 7.2 | / | 6.9 | -13.3 | -2.3
CC(=O)N1CC2(C1)[C@H](c1ccc(-c3ccc(C#N)cc3)cc1)[C@H](CO)N2CCC(F)(F)F | -2.3 | -7.3 | / | 33.3* | 12.9 | /
CCC(=O)N(C)C[C@H]1Oc2cc(C#Cc3ccccc3)ccc2S(=O)(=O)N([C@H](C)CO)C[C@@H]1C | 1.5 | -10.5 | / | 6.5 | -0.7 | -0.3
CC(C)C[C@@H](COc1ccccc1)N1CCN(CCc2ccccc2)CCC1=O | 0.8 | -52.1 | / | 101.4* | -2.4 | -5.7
C[C@@H]1CN([C@H](C)CO)C(=O)c2cc(NS(=O)(=O)c3cccs3)ccc2O[C@@H]1CN(C)S(=O)(=O)c1ccc(Cl)cc1 | -2.8 | -3.9 | / | -11.2 | -3.0 | 0.3
CC(=O)N(C[C@H]1N[C@H](CO)[C@@H]1c1ccccc1)C(C)C | -3.3 | 1.4 | / | -7.3 | -2.6 | -6.2
CN(C)C(=O)c1ccc(-c2ccc3c(c2)[C@@H]2[C@@H](CCN2C(=O)c2cnccn2)[C@H](CO)N3)cc1 | -1.6 | 2.5 | / | -4.1 | 5.5 | 4.4
C#CC(=O)N(c1ccc(OC)c(OC)c1)C(C(=O)NC1CCCC1)c1cccs1 (configuration not stated) | -13.2 | -27.5* | 7.9 | / | -1.8 | 1.2
COc1ccc(NC(=O)N(C)C[C@@H]2OCCCC[C@@H](C)Oc3ccc(NC(=O)Nc4cccc5ccccc45)cc3C(=O)N([C@@H](C)CO)C[C@@H]2C)cc1 | / | -3.2 | / | -1.0 | / | 0.3
COc1ccccc1NC(=O)C1CCCN(c2ncnc3c2nc2n3CCCCC2)C1 (configuration not stated) | 0.5 | -33.3* | -46.6 | 1.3 | -1.6 | -11.1
COCC(=O)N1CCCCN2[C@H](C1)[C@H](c1ccc(C#Cc3ccccc3)cc1)[C@@H]2CO | 3.7 | 7.1 | / | 39.9* | -17.6 | 0.8
COc1ccc(NC(=O)Nc2ccc3c(c2)C(=O)N([C@H](C)CO)C[C@@H](C)[C@H](CN(C)S(=O)(=O)c2ccc(Cl)cc2)OCCCC[C@@H](C)O3)cc1 | 4.3 | 4.9 | / | ? | -5.4 | 87.1*
C[C@H](O)C#Cc1ccc([C@H]2[C@H](CO)N3CCCCN(C(=O)c4ccncc4)C[C@@H]23)cc1 | 0.2 | 4.7 | / | -1.0 | 1.3 | 0.7
CCOc1ccc(Br)cc1C1=NN(C(C)=O)C(c2ccc([N+](=O)[O-])s2)O1 (configuration not stated) | -0.3 | -19.0 | 107.6* | 11.6 | -5.8 | 8.3
O=C(CCN1C(=O)/C(=C/c2ccco2)SC1=S)Nc1ccc(C(=O)O)c(O)c1 | 6.0 | -2.0 | -30.4 | 4.5 | -48.9 | -2.0
